Test results as given in ChEMBL document CHEMBL4765319, “Identification of a new series of flavopiridol-like structures as kinase inhibitors with high cytotoxic potency” (Eur J Med Chem, 2020).

Columns and labels:
[1] = system: SK-OV-3; assay: Antiproliferative activity against human SKOV3 cells assessed as reduction in cell viability incubated for 72 hrs by CellTiter-Blue fluorescence assay; settings: SK-OV-3, 72 h
[2] = molecular target: T1, Cyclin-dependent kinase 5/CDK5 activator 1 (Homo sapiens) (UniProt Q00535+Q15078); assay: Inhibition of human CDK5/p25 assessed as residual activity at 1 uM in presence of ATP by ADP-glo luminescent assay relative to control; assay type: protein-complex assay
Method in brief: (§1)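 Human kinases assayed by ADP-Glo luminescence with 10 μM ATP, compound at 10 or 1 μM. Activity is expressed as % of maximal activity relative to a DMSO control, mean n = 2.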

[3] = organism: Sus scrofa; assay: Inhibition of porcine CK1delta/epsilon assessed as residual activity at 10 uM in presence of ATP by ADP-glo luminescent assay relative to control
[4] = system: Plasmodium falciparum; assay: Inhibition of Plasmodium falciparum GSK3 assessed as residual activity at 1 uM in presence of ATP by ADP-glo luminescent assay relative to control
Method in brief: (§2)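 Recombinant P. falciparum GSK3, bacterially expressed, in buffer A (10 mM MgCl2, 1 mM EGTA, 1 mM DTT, 25 mM Tris-HCl pH 7.5, 50 μg/ml heparin). Substrate 0.010 μg/μl GS-1 peptide, 10 μM ATP, ADP-Glo luminescence. Compound at 10 or 1 μM; % residual activity vs DMSO control, mean n = 2.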

[5] = molecular target: T2, Glycogen synthase kinase-3 beta (Homo sapiens, UniProt P49841); assay: Inhibition of human GSK3beta assessed as residual activity at 1 uM in presence of ATP by ADP-glo luminescent assay relative to control
Method in brief: as §1
Target sequence in this assay (P49841 whole entry, looked up): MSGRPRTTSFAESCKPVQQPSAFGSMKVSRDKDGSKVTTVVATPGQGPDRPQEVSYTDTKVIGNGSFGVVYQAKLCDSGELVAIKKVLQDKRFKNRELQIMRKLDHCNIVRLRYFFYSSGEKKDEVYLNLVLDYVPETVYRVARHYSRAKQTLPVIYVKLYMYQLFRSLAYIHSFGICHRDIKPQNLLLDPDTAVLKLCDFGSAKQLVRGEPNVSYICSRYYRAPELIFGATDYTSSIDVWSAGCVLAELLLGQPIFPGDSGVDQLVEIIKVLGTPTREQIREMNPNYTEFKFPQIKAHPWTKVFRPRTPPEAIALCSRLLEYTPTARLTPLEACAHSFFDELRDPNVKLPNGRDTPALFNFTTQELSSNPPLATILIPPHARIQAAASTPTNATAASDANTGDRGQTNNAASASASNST

[6] = molecular target: T1, Cyclin-dependent kinase 5/CDK5 activator 1 (Homo sapiens); assay: Inhibition of human CDK5/p25 assessed as residual activity at 10 uM in presence of ATP by ADP-glo luminescent assay relative to control; assay type: protein-complex assay
Method in brief: as §1

[7] = organism: Sus scrofa; assay: Inhibition of porcine GSK3alpha/beta assessed as residual activity at 1 uM in presence of ATP by ADP-glo luminescent assay relative to control
Method in brief: (§3)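 Porcine brain GSK3α/β, native and affinity-purified. Assayed by ADP-Glo luminescence with 10 μM ATP and 0.010 μg/μl GS-1 peptide substrate. Buffer A: 10 mM MgCl2, 1 mM EGTA, 1 mM DTT, 25 mM Tris-HCl pH 7.5, 50 μg/ml heparin. Compound tested at 10 or 1 μM. Result is % of maximal activity versus DMSO control, mean of n = 2.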

[8] = molecular target: T3, CDK9/cyclin T1 (Homo sapiens) (UniProt O60563+P50750); assay: Inhibition of human CDK9/cyclin T assessed as residual activity at 1 uM in presence of ATP by ADP-glo luminescent assay relative to control; assay type: protein-complex assay
Method in brief: as §1

[9] = system: Plasmodium falciparum; assay: Inhibition of Plasmodium falciparum GSK3 assessed as residual activity at 10 uM in presence of ATP by ADP-glo luminescent assay relative to control
Method in brief: as §2

[10] = organism: Sus scrofa; assay: Inhibition of porcine GSK3alpha/beta assessed as residual activity at 10 uM in presence of ATP by ADP-glo luminescent assay relative to control
Method in brief: as §3

[11] = system: K562; assay: Antiproliferative activity against human K562 cells assessed as reduction in cell viability incubated for 72 hrs by CellTiter-Blue resazurin fluorescence assay; settings: K562, 72 h
[12] = system: MIA PaCa-2; assay: Antiproliferative activity against human MIA PaCa-2 cells assessed as reduction in cell viability incubated for 72 hrs by CellTiter-Blue fluorescence assay; settings: MIA PaCa-2, 72 h
[13] = molecular target: T3, CDK9/cyclin T1 (Homo sapiens); assay: Inhibition of human CDK9/cyclin T assessed as residual activity at 10 uM in presence of ATP by ADP-glo luminescent assay relative to control; assay type: protein-complex assay
Method in brief: as §1

[14] = molecular target: T4, CDK2/Cyclin A2 (Homo sapiens) (UniProt P24941+P20248); assay: Inhibition of human CDK2/cyclin A assessed as residual activity at 10 uM in presence of ATP by ADP-glo luminescent assay relative to control; assay type: protein-complex assay
Method in brief: as §1

[15] = molecular target: T4, CDK2/Cyclin A2 (Homo sapiens); assay: Inhibition of human CDK2/cyclin A assessed as residual activity at 1 uM in presence of ATP by ADP-glo luminescent assay relative to control; assay type: protein-complex assay
Method in brief: as §1

[16] = system: NCI-N87; assay: Antiproliferative activity against human NCI-N87 cells assessed as reduction in cell viability incubated for 72 hrs by CellTiter-Blue fluorescence assay; settings: NCI-N87, 72 h
[17] = molecular target: T2, Glycogen synthase kinase-3 beta; assay: Inhibition of human GSK3beta assessed as residual activity at 10 uM in presence of ATP by ADP-glo luminescent assay relative to control
Method in brief: as §1
Target sequence in this assay (P49841 whole entry, looked up): as above

[18] = organism: Sus scrofa; assay: Inhibition of porcine CK1delta/epsilon assessed as residual activity at 1 uM in presence of ATP by ADP-glo luminescent assay relative to control
[19] = system: Leishmania major; assay: Inhibition of Leishmania major CK1 assessed as residual activity at 10 uM in presence of ATP by ADP-glo luminescent assay relative to control
[20] = system: SK-BR-3; assay: Antiproliferative activity against human SK-BR-3 cells assessed as reduction in cell viability incubated for 72 hrs by CellTiter-Blue fluorescence assay; settings: SK-BR-3, 72 h
[21] = system: Leishmania major; assay: Inhibition of Leishmania major CK1 assessed as residual activity at 1 uM in presence of ATP by ADP-glo luminescent assay relative to control
[22] = system: PC-3; assay: Antiproliferative activity against human PC-3 cells assessed as reduction in cell viability incubated for 72 hrs by CellTiter-Blue fluorescence assay; settings: PC-3, 72 h
[23] = system: HCT-116; assay: Antiproliferative activity against human HCT-116 cells assessed as reduction in cell viability incubated for 72 hrs by CellTiter-Blue fluorescence assay; settings: HCT-116, 72 h
[24] = molecular target: Cyclin-dependent kinase 5/CDK5 activator 1 (Homo sapiens, UniProt Q00535); assay: Inhibition of human CDK5/p25 in presence of ATP by ADP-glo luminescent assay; assay type: protein-complex assay
Method in brief: (§4)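 Human kinases tested over roughly 0.0003–10 μM by ADP-Glo luminescence with 10 μM ATP, in duplicate. IC50 is taken from dose-response curves.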

[25] = molecular target: CDK9/cyclin T1 (Homo sapiens, UniProt P50750); assay: Inhibition of human CDK9/cyclin T in presence of ATP by ADP-glo luminescent assay; assay type: protein-complex assay
Method in brief: as §4

[26] = molecular target: CDK2/Cyclin A2 (Homo sapiens, UniProt P24941); assay: Inhibition of human CDK2/cyclin A in presence of ATP by ADP-glo luminescent assay; assay type: protein-complex assay
Method in brief: as §4

[27] = molecular target: T2, Glycogen synthase kinase-3 beta; assay: Inhibition of human GSK3beta in presence of ATP by ADP-glo luminescent assay
Method in brief: as §4
Target sequence in this assay (P49841 whole entry): as the sequence (P49841 whole entry, looked up) above

Chain of Cyclin-dependent kinase 5/CDK5 activator 1 (Q00535 whole entry): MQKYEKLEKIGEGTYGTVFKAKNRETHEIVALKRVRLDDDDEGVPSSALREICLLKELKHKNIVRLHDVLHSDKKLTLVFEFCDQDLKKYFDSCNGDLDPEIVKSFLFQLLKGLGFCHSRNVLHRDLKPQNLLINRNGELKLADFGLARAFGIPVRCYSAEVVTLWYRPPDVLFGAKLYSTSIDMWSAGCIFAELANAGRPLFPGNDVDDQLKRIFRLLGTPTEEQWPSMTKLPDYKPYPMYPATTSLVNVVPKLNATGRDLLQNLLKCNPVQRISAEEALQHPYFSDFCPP
Chain of Cyclin-dependent kinase 5/CDK5 activator 1 (Q15078 whole entry, further chain): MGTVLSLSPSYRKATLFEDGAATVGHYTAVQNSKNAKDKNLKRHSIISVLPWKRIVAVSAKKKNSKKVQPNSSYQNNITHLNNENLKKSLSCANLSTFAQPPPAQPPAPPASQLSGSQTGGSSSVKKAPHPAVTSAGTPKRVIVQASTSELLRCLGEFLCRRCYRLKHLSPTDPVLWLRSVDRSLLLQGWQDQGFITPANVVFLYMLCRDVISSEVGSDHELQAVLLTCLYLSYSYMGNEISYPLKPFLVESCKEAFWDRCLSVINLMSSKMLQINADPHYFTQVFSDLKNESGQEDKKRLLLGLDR
T1 sequence (Q00535 whole entry): as the sequence (Q00535 whole entry) above
T1 sequence (Q15078 99-307 partner limits assumed): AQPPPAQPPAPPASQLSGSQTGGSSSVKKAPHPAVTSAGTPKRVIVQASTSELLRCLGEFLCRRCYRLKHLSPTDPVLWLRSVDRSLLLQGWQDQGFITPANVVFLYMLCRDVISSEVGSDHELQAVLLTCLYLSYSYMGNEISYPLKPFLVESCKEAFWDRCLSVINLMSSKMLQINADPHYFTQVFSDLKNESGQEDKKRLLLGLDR
Chain of CDK9/cyclin T1 (O60563 whole entry): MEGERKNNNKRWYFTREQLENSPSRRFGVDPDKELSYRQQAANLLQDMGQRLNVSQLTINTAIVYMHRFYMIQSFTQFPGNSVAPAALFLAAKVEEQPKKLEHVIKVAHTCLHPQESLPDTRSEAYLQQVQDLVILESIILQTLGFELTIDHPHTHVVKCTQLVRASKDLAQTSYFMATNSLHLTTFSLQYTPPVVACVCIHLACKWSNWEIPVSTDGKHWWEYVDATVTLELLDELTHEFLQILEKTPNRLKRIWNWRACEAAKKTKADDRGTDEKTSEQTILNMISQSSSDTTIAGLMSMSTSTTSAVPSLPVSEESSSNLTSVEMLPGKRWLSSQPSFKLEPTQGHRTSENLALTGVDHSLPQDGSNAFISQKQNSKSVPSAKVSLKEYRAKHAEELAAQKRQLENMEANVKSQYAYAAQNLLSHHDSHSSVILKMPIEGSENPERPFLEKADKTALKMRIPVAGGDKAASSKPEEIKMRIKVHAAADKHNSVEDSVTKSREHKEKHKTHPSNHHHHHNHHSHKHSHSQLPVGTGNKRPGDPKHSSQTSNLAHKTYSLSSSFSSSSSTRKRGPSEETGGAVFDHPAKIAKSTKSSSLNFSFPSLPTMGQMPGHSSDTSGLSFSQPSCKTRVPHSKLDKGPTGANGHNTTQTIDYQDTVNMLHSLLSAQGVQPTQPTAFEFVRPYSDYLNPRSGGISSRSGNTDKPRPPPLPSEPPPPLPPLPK
Chain of CDK9/cyclin T1 (P50750 whole entry): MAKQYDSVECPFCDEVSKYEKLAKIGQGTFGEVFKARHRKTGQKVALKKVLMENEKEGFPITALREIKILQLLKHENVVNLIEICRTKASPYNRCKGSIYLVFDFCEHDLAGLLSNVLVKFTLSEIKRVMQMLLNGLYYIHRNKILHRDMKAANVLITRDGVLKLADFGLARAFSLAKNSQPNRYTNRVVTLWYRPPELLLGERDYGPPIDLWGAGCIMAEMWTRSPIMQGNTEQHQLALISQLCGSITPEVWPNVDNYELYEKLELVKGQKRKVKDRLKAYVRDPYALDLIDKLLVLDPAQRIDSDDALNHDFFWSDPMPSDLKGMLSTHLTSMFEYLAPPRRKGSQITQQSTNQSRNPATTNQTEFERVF

Row | SMILES | IC50 [1] [nM] | Activity [2] [%] | Activity [3] [%] | Activity [4] [%] | Activity [5] [%] | Activity [6] [%] | Activity [7] [%] | Activity [8] [%] | Activity [9] [%] | Activity [10] [%] | IC50 [11] [nM] | IC50 [12] [nM] | Activity [13] [%] | Activity [14] [%] | Activity [15] [%] | IC50 [16] [nM] | Activity [17] [%] | Activity [18] [%] | Activity [19] [%] | IC50 [20] [nM] | also measured
1 | CN1CC=C(c2c(O)cc(O)c3c(=O)cc(-c4ccc(Nc5ccccc5)cc4)oc23)CC1 | 1200 |  |  |  |  |  |  |  |  |  |  |  |  |  |  |  |  |  |  |  | 
2 | CN1CC[C@H](c2c(O)cc(O)c3c(=O)cc(-c4ccccc4Cl)oc23)[C@H](O)C1 [ALVOCIDIB] | 220 | 36 | 78 | > 100 | 50 | 13 | 70 | 5 | 70 | 16 | 125 | 320 | 1 | 11 | 26 | 111 | 10 | > 100 | 61 | 75 | Activity [21]: > 100%
3 | CN1CC=C(c2c(O)cc(O)c3c(=O)cc(-c4ccc(Sc5nc6ccccc6[nH]5)cc4)oc23)CC1 | 595 | 14 | 69 | 85 | 6 | 4 | 36 | 8 | 54 | 11 | 194 | 852 | 10 | 5 | 35 | 183 | -8 | 91 | 40 | 254 | IC50 [22]: 742 nM; IC50 [23]: 293 nM; IC50 [24]: 121 nM; IC50 [25]: 8 nM; IC50 [26]: 162 nM; IC50 [27]: 117 nM; Activity [21]: 99%
4 | CC(=O)OC[C@@H]1O[C@@H](Sc2ccc(-c3cc(=O)c4c(O)cc(O)c(C5=CCN(C)CC5)c4o3)cc2)[C@@H](OC(C)=O)[C@H](OC(C)=O)[C@@H]1OC(C)=O | 2870 |  |  |  |  |  |  |  |  |  |  |  |  |  |  |  |  |  |  |  | 
5 | CN1CC=C(c2c(O)cc(O)c3c(=O)cc(-c4ccc(Sc5ncccn5)cc4Cl)oc23)CC1 | > 10000 |  |  |  |  |  |  |  |  |  |  |  |  |  |  |  |  |  |  |  | 
6 | CC(=O)OC[C@@H]1O[C@@H](Sc2ccc(-c3cc(=O)c4c(O)cc(O)c(C5=CCN(C)CC5)c4o3)cc2)[C@@H](OC(C)=O)[C@H](OC(C)=O)[C@H]1OC(C)=O | > 10000 |  |  |  |  |  |  |  |  |  |  |  |  |  |  |  |  |  |  |  | 
7 | CN1CC=C(c2c(O)cc(O)c3c(=O)cc(-c4ccc(Sc5ncccn5)cc4)oc23)CC1 | > 10000 |  |  |  |  |  |  |  |  |  |  |  |  |  |  |  |  |  |  |  | 
8 | CN1CC=C(c2c(O)cc(O)c3c(=O)cc(-c4ccc(Sc5nc6ccccc6n5C)cc4)oc23)CC1 | 344 | 41 | 41 | 80 | 31 | 26 | 41 | -2 | 79 | 8 | 345 | 361 | -4 | 25 | 51 | 391 | -3 | 83 | 57 | 249 | IC50 [22]: 276 nM; IC50 [23]: 219 nM; IC50 [24]: 284 nM; IC50 [25]: 14 nM; IC50 [26]: 349 nM; IC50 [27]: 160 nM; Activity [21]: 68%
9 | CN1CC=C(c2c(O)cc(O)c3c(=O)cc(-c4ccc(Sc5nc6ccccc6[nH]5)cc4Cl)oc23)CC1 | 333 | 42 | 48 | > 100 | 14 | 14 | 43 | 2 | 64 | 4 | 36 | 361 | 3 | 22 | 46 | 12 | 4 | 86 | 35 | 66.6 | IC50 [22]: 326 nM; IC50 [23]: 170 nM; IC50 [24]: 550 nM; IC50 [25]: 15 nM; IC50 [26]: 1560 nM; IC50 [27]: 216 nM; Activity [21]: 81%
10 | CN1CC=C(c2c(O)cc(O)c3c(=O)cc(-c4ccc(SCCC(=O)NO)cc4)oc23)CC1 | > 10000 |  |  |  |  |  |  |  |  |  |  |  |  |  |  |  |  |  |  |  | 
11 | CN1CC=C(c2c(O)cc(O)c3c(=O)cc(-c4ccc(Sc5ccc6ccccc6n5)cc4)oc23)CC1 | 3800 |  |  |  |  |  |  |  |  |  |  |  |  |  |  |  |  |  |  |  | 
